An excerpt weighted towards active compounds, which were near 2.1% of everything screened.
zVAD death inh: L929 zVAD cell death inhibition | L929 zVAD necroptosis rescue, ATP luminescence, 24 h; with zVAD 60 µM | viability rescue, % at 10 µM | actives 0.38% (n = 220,000) | AID 1377;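 active = activation, scaled between plate controls, above about 75%, limit read from the data; inactive = activation under that limit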;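 also: 0% = zVAD with DMSO and 100% = DMSO alone without zVAD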
STAT1 blocker: inhibitors of IFN-gamma induced STAT1 signaling; NIH 3T3 STAT1-luciferase reporter, luminescence; inhibition, % at 5.5 µM; actives 0.35% (n = 200,000); AID 920;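 active = inhibition above a set limit, the mean inhibition across all tested compounds plus 3 SD, cut at about 34% in these data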;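 also: 0% = IFN-gamma with DMSO and 100% = IFN-gamma with 300 µM nifuroxazide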
STAT3 inh-1: STAT3 signaling inhibition; U3A cells, IL-6 STAT3-luciferase reporter, luminescence; host cell line lacks STAT1; inhibition, % at 5.5 µM; actives 0.89% (n = 190,000); AID 862;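 active = inhibition above the mean inhibition across all screened compounds plus 3 SD, cut at about 44% in these data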;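 also: 0% = DMSO only wells and 100% = 100 µM nifuroxazide control wells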
TNF death inh: TNF-alpha cell death inhibition in Jurkat FADD-/- cells | Jurkat FADD-/- TNF necroptosis rescue, ATP luminescence, 24 h; 0 = TNF only, 100 = no-TNF cells | activation (protection from cell death), % at 10 µM | actives 0.068% (n = 220,000);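 active = activation, meaning protection from cell death, of at least 50% relative to plate controls; inactive = activation below 50%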;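 also: necroptosis triggered by 40 ng/mL TNF-alpha added together with compound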
STAT3 activator: increases IL-6 driven STAT3 reporter signal; U3A cells, IL-6 STAT3-luciferase reporter, luminescence; 100% = signal with IL-6 EC80 alone; activation (% of control), % at 5.6 µM; actives 0.91% (n = 190,000);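 active = activation above the screen-wide mean of compound activation plus 3 SD, cut at about 130% in these data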;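 also: 0% = background luminescence of wells with medium and substrate only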
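Detection: reporter luminescence signal / Assay system: STAT1-lacking human U3A cells, STAT3 luciferase reporter / Incubation: compound pre-incubation 1 h before IL-6, then 6 h stimulation at 37 °C / Control set: IL-6-only high control / Read-out: % activation relative to IL-6 control / Probe or stimulus: Interleukin-6, 33 ng/mL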
STAT3 inh-2: confirmation of STAT3 signaling inhibitors; shares compounds with STAT3 inh-1; U3A cells, IL-6 STAT3 luciferase reporter, luminescence; cell line lacks STAT1; inhibition, % at 5.7 µM; actives 45% (n = 1,200);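 active = inhibition above the hit cutoff computed for the primary STAT3 screen, cut at about 44% in these data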;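 also: 0% = IL-6 plus DMSO and 100% = IL-6 plus nifuroxazide control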
NFkB inh 2: NF-kappaB inhibition in STAT3 inhibitor counter-screen; actives 36% (n = 1,200); inhibition, % at 5.7 µM; HEK293T NF-kB luciferase reporter, TNF-alpha induced; shares compounds with STAT3 inh-1;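 active = inhibition above the mean of solvent-only control wells plus 3 SD, cutoff set per campaign, cut at about 13% in these data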;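 also: 0% = TNF-alpha with DMSO and 100% = TNF-alpha with MG high control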
STAT1 inh 2: STAT1 inhibition in STAT3 inhibitor counter-screen. shares compounds with STAT3 inh-1. NIH 3T3 STAT1-luciferase reporter, IFN-gamma induced, luminescence. inhibition, % at 5.7 µM. actives 27% (n = 1,200);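 active = inhibition above the mean plus 3 SD of solvent-only control wells, limit set per screening run, cut at about 16% in these data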;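 also: 0% = DMSO with IFN-gamma and 100% = nifuroxazide control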
* marks the source's active call; other numbers are inactive results; . = no result shown.

SMILES	zVAD death inh	STAT1 blocker	STAT3 inh-1	TNF death inh	STAT3 activator	STAT3 inh-2	NFkB inh 2	STAT1 inh 2
Cc1ccc2nc(-c3ccc(NC(=O)Cc4cccs4)cc3)[nH]c2c1	5	-50	21	3	87	.	.	.
O=C(Nc1ccc(NC(=O)c2cc3ccccc3o2)cc1)c1ccc2c(c1)OCCO2	48	24	47*	2	64	51*	54*	23*
Cc1cc(C)n2nc(SCC(=O)N(C)c3c(N)n(Cc4ccccc4)c(=O)[nH]c3=O)nc2n1	1	1	3	1	102	.	.	.
CN1CCN(c2ccc(C(CC(N)=O)NC(=O)Cc3ccc(Br)cc3)cc2[N+](=O)[O-])CC1 (centres undefined)	0	.	.	3	.	.	.	.
Cn1cc(Cl)c(-c2n[nH]c(=S)n2-c2ccccc2)n1	1	-3	2	1	100	.	.	.
Cc1csc(Nc2ccc(C(=O)O)cc2)n1	0	.	.	0	.	.	.	.
O=C1NC(=O)C2(CCc3ccccc32)N1 (centres undefined)	0	3	0	0	105	.	.	.
Fc1ccc(/C=C2\CCCC3=C2Nc2ncnn2C3c2ccc(F)cc2)cc1 (centres undefined)	0	5	45*	-10	63	32	3	19*
Cc1cc(CN(C)C(=O)c2cc(COc3ccc4ncccc4c3)on2)on1	-1	21	58*	-5	55	56*	19*	19*
Cc1ccc(N2CCN(S(=O)(=O)N3CCCCC3)CC2)cc1C	2	4	6	1	103	.	.	.
Cc1ccnn1CC(=O)N/N=C/c1ccc([N+](=O)[O-])s1	1	.	.	-16	.	.	.	.
Nc1ccc(C(=O)Nc2nc3ccccc3s2)cc1	2	-28	51*	-2	62	2	-40	-173
Cc1cccc(-c2cc3c(N=O)c4ccccc4c-3n[nH]2)c1	16	-6	50*	-4	62	-6	-19	-26
O=S(=O)(NCc1cn2ccsc2n1)c1cccs1	0	-19	-6	-2	110	.	.	.
COc1ccc(NS(=O)(=O)c2ccc(O)c(NC(=O)c3ccc(S(=O)(=O)N4CCCCCC4)cc3)c2)cc1	2	4	3	3	96	.	.	.
Cc1ccc(NC2=Nc3ccccc3CC2)cc1	0	5	44*	1	67	32	-10	-62
CC(C)Nc1ncnc2c1cnn2-c1ccc(Cl)cc1	2	5	55*	0	55	16	-31	-186
COc1ccc(-n2c(SC(CN3CCCCC3)CN3CCCC3=O)nc3ccccc3c2=O)cc1 (centres undefined)	0	2	15	-6	96	.	.	.
CCCOc1ccc(OCC(=O)c2[nH]c(C)c(C(C)=O)c2C)cc1	0	18	37	-3	69	.	.	.
COc1ccc(CC(=O)Nc2cccc(SC)c2)cc1OC	3	18	47*	-3	63	44*	9	14
Cc1cnc(NC(=O)c2nn(C)cc2[N+](=O)[O-])s1	0	15	58*	-1	54	20	12	-6
N=c1c2c(n(Cc3ccc(Br)cc3)c3c1CCC3)CCCC2	0	19	63*	-2	48	49*	1	22*
Cc1ccc(-c2nc(NC(=O)c3nn(C)cc3[N+](=O)[O-])sc2C)cc1C	14	28	49*	-13	62	28	17*	1
Cc1cc(C(=O)N/N=C/C=C/c2ccc3c(c2)OCO3)n[nH]1	6	-12	28	12	84	.	.	.
COc1ccc(C(=O)Nc2ccc3c(c2)OCCO3)cc1	0	9	66*	-4	48	12	-19	-90
CC(C)c1ccc(NC(=O)COc2ccc(F)cc2C(=O)c2cnn(-c3ccccc3)c2)cc1	.	-42	-60	6	147*	.	.	.
COc1ccc(OC)c(-n2c(SCC(=O)NCc3ccco3)nnc2-c2c[nH]c3ccccc23)c1	-1	14	9	2	99	.	.	.
C/C(=N/NC(=O)c1cc(C2CC2)[nH]n1)c1cccs1	2	26	76*	1	36	52*	19*	-8
